Data published in ChEMBL document CHEMBL5674890, “Selective inhibition of CBP/p300 HAT by A-485 results in suppression of lipogenesis and hepatic gluconeogenesis” (Cell Death Dis, 2020).
Activity calls are given as the source filed them. The rule behind the calls is not given here.

Assays:
Mus musculus [1] = test: Anti-obesity activity in 16 hrs fasted C57BL/6 mouse supplemented with normal chow diet assessed as decrease in blood glucose level at 20 mg/kg/day, ip administered for 1 week measured after 15 to 30 mins by pyruvate tolerance test; format: functional, organism-based; details: time 1.0 weeks
Procedure, shortened: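 Normal-chow male C57BL/6 mice (8 weeks old) dosed ip at 20 mg·kg−1·day−1 for 7 days. Pyruvate tolerance test: 16 h fast, then pyruvate 2 g/kg body weight ip, blood glucose followed over time. Mean ± SEM, n = 5–9.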

Mus musculus [2] = test: Inhibition of lipogenesis in C57BL/6 mouse supplemented with normal chow diet assessed as decrease in DGAT2 mRNA expression at 20 mg/kg/day, ip administered for 1 week measured by RT-qPCR assay; format: functional, organism-based; details: time 1.0 weeks
Procedure, shortened: (§1)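 Eight-week-old male C57BL/6 mice on normal chow were given 20 mg·kg−1·day−1 ip daily for 7 days or vehicle. Epididymal WAT was collected. Lipogenic, adipogenic and fatty-acid-oxidation transcripts were quantified by Trizol extraction and SYBR Green RT-qPCR. FAS, ACC, PPARγ and C/EBPα protein were assessed by western blot. n = 5–9; mean ± SEM.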

Mus musculus [3] = test: Inhibition of lipogenesis in C57BL/6 mouse supplemented with normal chow diet assessed as decrease in C/EBPalpha mRNA expression at 20 mg/kg/day, ip administered for 1 week measured measured by RT-qPCR assay; format: functional, organism-based; details: time 1.0 weeks; procedure, shortened: as §1
Adipocyte [4] = test: Inhibition of lipogenesis in mouse adipocytes isolated stromal vascular cells assessed as decrease in ChREBP mRNA expression measured after 24 hrs by RT-qPCR assay; format: functional, cell-based
Procedure, shortened: (§2)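 Stromal vascular cells from inguinal WAT of C57BL/6 mice, grown in DMEM/F12 + 10% FBS at 37 °C, 10% CO2. At confluence, induced 48 h with 5 μg/ml insulin, 1 μM dexamethasone, 0.5 mM isobutylmethylxanthine, then 6 days in 5 μg/ml insulin; fully differentiated day 8. Mature adipocytes exposed to inhibitor 24 h. Total RNA by Trizol, SYBR Green RT-qPCR; protein by western blot.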

Adipocyte [5] = test: Inhibition of lipogenesis in mouse adipocytes isolated stromal vascular cells assessed as decrease in adiponectin mRNA expression measured after 24 hrs by RT-qPCR assay; format: functional, cell-based; procedure, shortened: as §2
Adipocyte [6] = test: Inhibition of lipogenesis in mouse adipocytes isolated stromal vascular cells assessed as decrease in LPL mRNA expression measured after 24 hrs by RT-qPCR assay; format: functional, cell-based; procedure, shortened: as §2
Adipocyte [7] = test: Inhibition of lipogenesis in mouse adipocytes isolated stromal vascular cells assessed as decrease in C/EBPalpha mRNA expression measured after 24 hrs by RT-qPCR assay; format: functional, cell-based; procedure, shortened: as §2
Mus musculus [8] = test: Inhibition of hepatic lipogenesis in C57BL/6 mouse supplemented with normal chow diet assessed as decrease in total cholesterol level at 20 mg/kg/day, ip administered for 1 week; format: functional, organism-based; details: time 1.0 weeks
Procedure, shortened: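 Male C57BL/6 mice received ip A-485 at 20 mg·kg−1·day−1 for 7 days, versus vehicle. NCD mice were 8 weeks old. HFD mice had been on high-fat diet for 14 weeks from 5 weeks of age. Liver triglyceride and total cholesterol content was determined. n = 5–9; mean ± SEM.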

Mus musculus [9] = test: Inhibition of hepatic lipogenesis in C57BL/6 mouse supplemented with normal chow diet assessed as decrease in ChREBP protein expression at 20 mg/kg/day, ip administered for 1 week measured by western blot analysis; format: functional, organism-based; details: time 1.0 weeks
Procedure, shortened: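 Normal-chow male C57BL/6 mice, 8 weeks old, were injected ip at 20 mg·kg−1·day−1 daily for 7 days or given vehicle. Liver tissue was homogenized in lysis buffer, and FAS and ChREBP protein were assessed by western blot. n = 5–9.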

Mus musculus [10] = test: Inhibition of hepatic lipogenesis in C57BL/6 mouse supplemented with normal chow diet assessed as effect on CPT1alpha mRNA expression at 20 mg/kg/day, ip administered for 1 week measured by RT-qPCR assay; format: functional, organism-based; details: time 1.0 weeks
Procedure, shortened: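 Normal-chow male C57BL/6 mice, 8 weeks old, were injected ip at 20 mg·kg−1·day−1 daily for 7 days or given vehicle. Liver RNA was extracted with Trizol, and fatty-acid-oxidation gene transcripts were quantified by SYBR Green RT-qPCR. n = 5–9; mean ± SEM.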

Hepatocyte [11] = test: Inhibition of glucogenesis in mouse primary hepatocytes stimulated with 100 uM 8-Br-cAMP assessed as decrease in FBP mRNA expression at 3 uM in combination with 2 mM metformin measured by RT-qPCR assay; format: functional, cell-based
Procedure, shortened: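 Primary mouse hepatocytes given 3 μM compound with 2 mM metformin in the presence of 100 μM 8-Br-cAMP. Gluconeogenic gene mRNA measured by SYBR Green RT-qPCR. Mean ± SEM, three independent experiments.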

Hepatocyte [12] = test: Inhibition of glucogenesis in mouse primary hepatocytes stimulated with 100 uM 8-Br-cAMP assessed as effect on PGC1alpha protein expression at 3 uM measured after 12 hrs by western blot analysis; format: functional, cell-based
Procedure, shortened: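 Primary mouse hepatocytes incubated 12 h with 3 μM compound and 100 μM 8-Br-cAMP. Lysates western blotted for FOXO1, C/EBPα or PGC1α. Three independent experiments.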

[13] = target: CREB-binding protein/Histone acetyltransferase p300 (Homo sapiens) (UniProt Q09472+Q92793); test: Inhibition of CBP/p300 in human HEK293T cells expressing HA-FOXO1 stimulated with 100 uM 8-Br-cAMP assessed as decrease in FOXO1 abundance in nucleus at 3 uM measured after 24 hrs by immunofluorescence analysis; format: cell-based; details: time 3.0 hrs, in the assay text read “3 hrs” for “24 hrs”
Procedure, shortened: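 HEK293T cells transfected with HA-FOXO1 plasmid for 24 h, then treated 3 h with 3 μM compound and 100 μM 8-Br-cAMP. Staining steps: fixed in 10% formalin, permeabilized 0.1% Triton X100, blocked 5% BSA, anti-HA (1:200) overnight at 4 °C, FITC secondary, DAPI. Localization imaged by fluorescence microscopy.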

Chain of CREB-binding protein/Histone acetyltransferase p300 (Homo sapiens) (Q09472 whole entry, looked up): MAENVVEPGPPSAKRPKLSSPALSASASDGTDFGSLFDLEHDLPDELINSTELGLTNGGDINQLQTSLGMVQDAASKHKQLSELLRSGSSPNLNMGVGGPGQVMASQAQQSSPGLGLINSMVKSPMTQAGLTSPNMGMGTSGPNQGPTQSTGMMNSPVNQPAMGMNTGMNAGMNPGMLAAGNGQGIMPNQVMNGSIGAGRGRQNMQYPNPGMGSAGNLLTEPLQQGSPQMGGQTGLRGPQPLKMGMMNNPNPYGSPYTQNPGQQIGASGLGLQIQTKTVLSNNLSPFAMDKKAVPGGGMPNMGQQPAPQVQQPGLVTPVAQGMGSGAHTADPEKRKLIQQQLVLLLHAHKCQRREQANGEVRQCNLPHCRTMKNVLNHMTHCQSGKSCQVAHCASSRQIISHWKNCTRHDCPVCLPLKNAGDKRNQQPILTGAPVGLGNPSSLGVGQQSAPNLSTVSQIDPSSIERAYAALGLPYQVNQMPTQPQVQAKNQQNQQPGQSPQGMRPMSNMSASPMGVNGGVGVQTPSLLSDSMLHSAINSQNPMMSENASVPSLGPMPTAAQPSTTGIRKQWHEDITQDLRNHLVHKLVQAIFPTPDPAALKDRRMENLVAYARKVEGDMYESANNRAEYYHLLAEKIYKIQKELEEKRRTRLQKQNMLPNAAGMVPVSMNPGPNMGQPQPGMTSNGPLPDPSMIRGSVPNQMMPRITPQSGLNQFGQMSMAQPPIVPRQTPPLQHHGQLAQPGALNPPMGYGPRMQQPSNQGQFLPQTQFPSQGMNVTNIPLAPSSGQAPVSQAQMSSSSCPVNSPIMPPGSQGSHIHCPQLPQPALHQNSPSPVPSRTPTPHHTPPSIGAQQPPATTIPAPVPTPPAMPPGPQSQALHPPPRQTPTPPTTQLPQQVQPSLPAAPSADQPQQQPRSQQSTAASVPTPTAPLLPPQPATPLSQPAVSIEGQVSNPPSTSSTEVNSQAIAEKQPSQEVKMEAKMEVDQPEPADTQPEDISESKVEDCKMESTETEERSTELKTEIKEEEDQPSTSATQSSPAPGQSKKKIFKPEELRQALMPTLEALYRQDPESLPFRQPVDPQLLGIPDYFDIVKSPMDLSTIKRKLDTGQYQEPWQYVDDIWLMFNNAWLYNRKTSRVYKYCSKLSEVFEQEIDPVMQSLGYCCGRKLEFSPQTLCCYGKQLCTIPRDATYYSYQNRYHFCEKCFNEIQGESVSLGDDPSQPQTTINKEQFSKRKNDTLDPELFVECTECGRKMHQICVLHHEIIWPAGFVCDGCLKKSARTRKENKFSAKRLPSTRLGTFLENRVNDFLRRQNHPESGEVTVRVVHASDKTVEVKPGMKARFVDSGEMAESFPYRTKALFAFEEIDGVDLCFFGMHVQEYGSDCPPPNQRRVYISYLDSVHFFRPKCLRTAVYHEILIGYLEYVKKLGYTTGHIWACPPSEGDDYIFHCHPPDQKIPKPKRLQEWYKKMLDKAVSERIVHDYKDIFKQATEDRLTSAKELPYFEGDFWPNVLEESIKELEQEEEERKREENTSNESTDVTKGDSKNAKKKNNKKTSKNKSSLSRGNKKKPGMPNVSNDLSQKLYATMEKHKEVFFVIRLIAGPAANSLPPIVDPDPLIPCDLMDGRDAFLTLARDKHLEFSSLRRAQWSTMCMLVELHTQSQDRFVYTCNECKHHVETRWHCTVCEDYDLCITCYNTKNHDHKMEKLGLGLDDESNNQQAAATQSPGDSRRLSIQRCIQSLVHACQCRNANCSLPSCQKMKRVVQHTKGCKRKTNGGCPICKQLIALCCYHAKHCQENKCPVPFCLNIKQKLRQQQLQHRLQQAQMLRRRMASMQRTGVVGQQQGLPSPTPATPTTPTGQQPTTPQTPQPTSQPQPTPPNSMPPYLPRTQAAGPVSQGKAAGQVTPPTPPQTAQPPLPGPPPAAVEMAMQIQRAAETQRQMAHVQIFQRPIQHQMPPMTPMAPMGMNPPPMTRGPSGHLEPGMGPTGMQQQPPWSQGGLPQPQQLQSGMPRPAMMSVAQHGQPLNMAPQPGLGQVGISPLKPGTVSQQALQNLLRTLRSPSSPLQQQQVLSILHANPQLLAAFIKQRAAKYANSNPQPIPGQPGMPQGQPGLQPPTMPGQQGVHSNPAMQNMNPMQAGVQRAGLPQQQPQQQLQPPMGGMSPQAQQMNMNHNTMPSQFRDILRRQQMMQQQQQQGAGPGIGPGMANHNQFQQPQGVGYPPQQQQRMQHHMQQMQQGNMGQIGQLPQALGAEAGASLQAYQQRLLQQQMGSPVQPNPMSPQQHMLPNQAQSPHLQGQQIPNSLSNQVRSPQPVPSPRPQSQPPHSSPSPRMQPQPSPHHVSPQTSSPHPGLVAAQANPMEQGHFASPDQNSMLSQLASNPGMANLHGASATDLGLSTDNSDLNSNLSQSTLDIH
Chain of CREB-binding protein/Histone acetyltransferase p300 (Homo sapiens) (Q92793 whole entry, looked up): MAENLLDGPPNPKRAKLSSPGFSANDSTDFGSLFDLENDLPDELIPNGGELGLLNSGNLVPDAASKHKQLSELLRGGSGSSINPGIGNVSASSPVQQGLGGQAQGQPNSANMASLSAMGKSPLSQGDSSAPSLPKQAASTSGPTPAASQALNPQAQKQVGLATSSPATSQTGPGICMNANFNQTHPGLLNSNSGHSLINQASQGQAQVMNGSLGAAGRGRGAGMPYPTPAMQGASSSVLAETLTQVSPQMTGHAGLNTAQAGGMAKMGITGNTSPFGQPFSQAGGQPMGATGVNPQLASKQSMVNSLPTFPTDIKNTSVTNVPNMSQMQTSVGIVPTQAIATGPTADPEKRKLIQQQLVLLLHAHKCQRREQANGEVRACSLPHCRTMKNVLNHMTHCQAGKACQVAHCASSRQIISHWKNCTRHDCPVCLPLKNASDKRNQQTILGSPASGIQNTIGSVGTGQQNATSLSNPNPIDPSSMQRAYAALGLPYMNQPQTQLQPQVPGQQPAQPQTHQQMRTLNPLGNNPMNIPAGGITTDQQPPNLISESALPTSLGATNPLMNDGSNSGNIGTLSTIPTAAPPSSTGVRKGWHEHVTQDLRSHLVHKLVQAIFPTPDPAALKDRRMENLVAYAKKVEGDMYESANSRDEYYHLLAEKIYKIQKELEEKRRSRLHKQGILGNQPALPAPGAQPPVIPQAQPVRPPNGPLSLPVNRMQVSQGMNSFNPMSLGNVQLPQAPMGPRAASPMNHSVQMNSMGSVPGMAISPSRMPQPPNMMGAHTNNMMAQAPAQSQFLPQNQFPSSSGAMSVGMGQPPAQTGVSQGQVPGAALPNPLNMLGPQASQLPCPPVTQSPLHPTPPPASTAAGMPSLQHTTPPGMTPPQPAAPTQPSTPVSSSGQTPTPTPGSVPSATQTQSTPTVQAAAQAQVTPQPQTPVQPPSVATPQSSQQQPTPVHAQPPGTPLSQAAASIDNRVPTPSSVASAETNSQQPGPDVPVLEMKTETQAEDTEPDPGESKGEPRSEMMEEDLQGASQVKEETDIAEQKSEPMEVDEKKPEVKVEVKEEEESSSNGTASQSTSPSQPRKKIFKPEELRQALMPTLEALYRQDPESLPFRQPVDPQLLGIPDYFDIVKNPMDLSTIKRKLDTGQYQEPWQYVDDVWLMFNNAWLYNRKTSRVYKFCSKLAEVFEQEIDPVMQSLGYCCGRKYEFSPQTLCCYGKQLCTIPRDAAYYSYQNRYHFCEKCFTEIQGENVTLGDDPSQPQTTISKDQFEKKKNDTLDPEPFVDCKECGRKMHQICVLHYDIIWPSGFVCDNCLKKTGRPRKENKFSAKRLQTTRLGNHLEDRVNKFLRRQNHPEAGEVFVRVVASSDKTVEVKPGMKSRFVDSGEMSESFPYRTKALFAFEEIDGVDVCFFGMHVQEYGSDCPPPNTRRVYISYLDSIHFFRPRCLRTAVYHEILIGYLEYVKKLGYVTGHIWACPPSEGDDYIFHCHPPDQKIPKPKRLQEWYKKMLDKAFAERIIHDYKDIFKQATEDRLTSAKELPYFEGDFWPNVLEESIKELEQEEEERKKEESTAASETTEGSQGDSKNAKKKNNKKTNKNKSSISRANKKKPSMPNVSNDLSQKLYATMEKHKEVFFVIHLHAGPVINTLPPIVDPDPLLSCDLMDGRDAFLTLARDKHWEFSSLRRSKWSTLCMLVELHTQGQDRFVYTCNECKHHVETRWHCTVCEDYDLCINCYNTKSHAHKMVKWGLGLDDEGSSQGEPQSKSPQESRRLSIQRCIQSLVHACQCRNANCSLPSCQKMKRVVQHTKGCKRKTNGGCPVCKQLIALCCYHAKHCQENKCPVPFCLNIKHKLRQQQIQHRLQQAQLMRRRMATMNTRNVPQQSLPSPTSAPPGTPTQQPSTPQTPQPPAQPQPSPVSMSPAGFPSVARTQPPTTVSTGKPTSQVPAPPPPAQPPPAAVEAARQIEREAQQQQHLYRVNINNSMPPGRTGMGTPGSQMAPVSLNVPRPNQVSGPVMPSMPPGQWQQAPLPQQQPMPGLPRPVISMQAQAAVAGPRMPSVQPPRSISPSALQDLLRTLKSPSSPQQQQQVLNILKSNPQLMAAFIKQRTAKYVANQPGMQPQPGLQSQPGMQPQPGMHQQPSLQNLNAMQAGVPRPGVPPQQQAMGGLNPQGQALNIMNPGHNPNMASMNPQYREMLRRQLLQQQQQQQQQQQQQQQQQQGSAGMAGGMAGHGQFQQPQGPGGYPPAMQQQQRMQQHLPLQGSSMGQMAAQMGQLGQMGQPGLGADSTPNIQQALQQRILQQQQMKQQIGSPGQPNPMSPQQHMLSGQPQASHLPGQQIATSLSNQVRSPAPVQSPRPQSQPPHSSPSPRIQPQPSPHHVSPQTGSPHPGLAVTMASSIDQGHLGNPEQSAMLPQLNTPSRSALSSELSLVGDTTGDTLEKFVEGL

SMILES: CNC(=O)Nc1ccc2c(c1)CCS21OC(=O)N(CC(=O)N(Cc2ccc(F)cc2)[C@@H](C)C(F)(F)F)C1=O (stereo partly drawn)
- Activity (Mus musculus [1]): Active
- inhibition (Mus musculus [2]): Active
- inhibition (Mus musculus [3]): Active
- inhibition (Adipocyte [4]): Active
- inhibition (Adipocyte [5]): Active
- inhibition (Adipocyte [6]): Active
- inhibition (Adipocyte [7]): Active
- inhibition (Mus musculus [8]): Active
- inhibition (Mus musculus [9]): Active
- inhibition (Mus musculus [10]): inactive
- inhibition (Hepatocyte [11]): Active
- inhibition (Hepatocyte [12]): inactive
- inhibition [13]: Active
